Sampled rows, rich in hits. Any-hit rate of the full collection: about 1.9%.
Arrestin-AP2 inh: inhibitors of beta-arrestin/AP2 binding, primary screen, biochemical, GPCR trafficking, flow cytometry; beta-arrestin 1 C-terminal peptide binding to AP2 beta2-adaptin appendage (human); FITC-arrestin peptide / GST-AP2 beads; AP2 beta2 appendage carries R879A mutation; inhibition, % at 10 µM; 340,000 tested, 0.31% active; AID 504490, 2011;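 active = inhibition above a set limit, near 3 SD of compounds lacking own fluorescence, cut at about 54% in these data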;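 note: plate controls were DMSO wells for no effect and 5 µM unlabelled arrestin peptide for full effect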
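Assay system: GST-AP2 R879A bound to glutathione beads, E. coli-expressed; Medium: PBS with 0.05% Tween 20 and 0.1% BSA; Also added: fluorescein-tagged arrestin peptide at 50 nM final; Timing: 12 min plus 1 h, RT; Measured by: flow cytometry, FL1 (488/535 nm); Evaluation: percent drop in bead-associated FITC signal.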
PLC-beta3 inh: human PLC-beta3 inhibitors, primary screen, biochemical, fluorescence | Purified PLC-beta3, fluorogenic substrate | inhibition, % at 12.2 µM | 370,000 tested, 0.18% active | AID 720704, 2013;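 note: 0% = median of compound wells on plate and 100% = full blocker control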
sPLA2-III inh: human group III sPLA2 inhibitors, primary screen, biochemical, QFRET, BODIPY PC-A2 liposome substrate | QFRET BODIPY PC-A2 liposome hydrolysis, fluorescence | inhibition, % at 12.2 µM | 370,000 tested, 0.56% active;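 active = inhibition above mean plus 3 SD of compounds lying within the high and low control bounds, cut at about 19% in these data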;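 note: 0% = median of test compound wells and 100% = no enzyme DMSO wells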
PLC-gamma1 inh: PLC-gamma1 enzyme inhibitors, primary screen, biochemical, fluorescence, purified enzyme; AID 720700, 2013; 370,000 tested, 0.84% active; inhibition, % at 12.2 µM; fluorogenic substrate; in the data active = inhibition above about 9.5%
procasp7 counter: procaspase-7 activators, primary screen, counter-screen for procaspase-3 activator project, biochemical, absorbance, HTS, human; recombinant procaspase-7, Ac-DEVD-pNA absorbance 405 nm; D23A/D198A/D206A triple mutant, cannot self-cleave; scale: DMSO 0, 5 µM enzyme 100; 330,000 tested, 0.093% active; Caspase-7 (Homo sapiens), P55210; activation, % at 8.5 µM;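 active = percent activation above the screen-wide mean plus 3 SD, cut at about 25% in these data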
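Assay system: Uncleavable procaspase-7 mutant enzyme | Input: 2 µM procaspase-7 mutant as dispensed | Timing: 1 h compound preincubation, 2 h substrate cleavage, 25 °C | Repeats: One well per compound | Control set: DMSO wells as 0%, DMSO with 5 µM added PC-7 as 100% | Technique: Epi-absorbance of released pNA at 405 nm, two timepoints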
procasp3 activ: activators of human procaspase-3 D3A mutant, primary screen, biochemical, absorbance, PC-3 D3A mutant, single concentration. Caspase-3 (Homo sapiens), P42574. recombinant procaspase-3 D3A, Ac-DEVD-pNA absorbance 405 nm. activation, % at 8.5 µM. 330,000 tested, 0.11% active;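 active = activation above the mean of all tested compounds plus 3 SD, cut at about 21% in these data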;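 note: 0% = DMSO alone and 100% = DMSO wells spiked with extra 5 µM PC-3 D3A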
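Technique: 405 nm absorbance of p-nitroaniline, reads at 0 and 120 min; Test system: Procaspase-3 D3A mutant; Incubation: 1 h enzyme-compound preincubation, then 2 h substrate reaction, 25 °C; Repeats: singlicate, each compound tested once; Benchmarks: low control DMSO wells, high control DMSO plus 5 µM PC-3 D3A.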
PLCgamma1 ctr: PLC-gamma1 enzyme inhibitors, counter-screen for PLC-beta3 inhibitor project, biochemical, fluorescence. shares compounds with PLC-gamma1 inh. purified PLC-gamma1, fluorogenic substrate. inhibition, % at 12.3 µM. 3,300 tested, 3.1% active; in the data active = inhibition above about 9.5%
PLCbeta3 conf: PLC-beta3 inhibitor confirmation, biochemical, fluorescence, purified enzyme; shares compounds with PLC-gamma1 inh; fluorogenic substrate fluorescence; 3,300 tested, 1% active; AID 743261, 2014; inhibition, % at 12.3 µM
* = called active by the depositor; . = not tested or not shown. Cut-off read from the data, not from the text of the source, unless noted: active = inhibition above about 11%; inactive = the rest.

SMILES	Arrestin-AP2 inh	PLC-beta3 inh	sPLA2-III inh	PLC-gamma1 inh	procasp7 counter	procasp3 activ	PLCgamma1 ctr	PLCbeta3 conf
CCOc1ccccc1C(=O)N1CCC(Oc2cccnc2)CC1	.	1	-2	3	.	.	.	.
O=C1CC(N2CCN(c3ccccc3)CC2)C(=O)N1Cc1ccc(Cl)cc1 (stereo not given)	33	0	-7	10*	-1	-2	-7	-3
Cc1ccc2nc(SCC(=O)N3CCN(C(=O)c4ccco4)CC3)[nH]c2c1	10	-1	2	1	14	4	.	.
CCCCOc1ccc(CSCCN)cc1Cl	2	-4	19	3	4	-2	.	.
CCCCCCCCNS(=O)(=O)CC1NCc2ccccc21 (stereo not given)	.	-9	0	-8	.	.	.	.
O=S(=O)(c1ccccc1)c1cnn(-c2ccccc2)c1-c1ccc(F)cc1	6	15*	-6	-2	-5	-4	-6	13*
COC(=O)COc1nc(C)c2c(c1C#N)CC(C)(C)OC2	0	11*	7	1	-7	9	4	6
O=C(CN1C(=O)c2ccccc2S1(=O)=O)N1CCN(c2ccc(F)cc2)CC1	6	7	5	11*	8	-6	-5	-3
CCOC(=O)c1c(C)oc2cc(Br)c(OC)cc12	-3	1	5	9.8*	3	-4	-4	-4
CCOc1ccc(-n2c(SCC(=O)Nc3cccc4ccccc34)nnc2-c2ccco2)cc1	.	1	-11	1	.	.	.	.
Cc1ccc(S(=O)(=O)N2CCC(C(=O)NNC(=O)c3ccncc3)CC2)cc1	13	12*	-2	9	6	1	-6	-4
O=C(Cn1ccc2ccccc2c1=O)Nc1ccc2c(c1)OCO2	4	0	3	-1	0	-5	.	.
CC(C)(C)NC(=O)CSc1nc(N)c(NC(=O)c2ccccc2F)c(=O)[nH]1	3	12*	6	6	1	-3	-3	1
CNC(=O)c1cc(S(=O)(=O)N2CC(C)OC(C)C2)ccc1N1CCOCC1 (stereo not given)	-7	-2	4	1	.	.	.	.
Oc1ccccc1-c1n[nH]c(=S)n1Cc1ccccc1	-7	-13	17	-3	-14	2	.	.
CC(C)CNC(=O)CSc1n[nH]c(=O)n1CCc1ccccc1	-4	-2	1	13*	-5	4	-1	-2
COc1ccc(C(=O)NC(=S)Nc2ccc(Cl)c(C(=O)O)c2)cc1	14	2	3	0	-3	-9	.	.
CN(CC(=O)Nc1ccccc1Cl)C(=O)CSc1nncs1	-3	0	3	10*	-13	2	-1	0
CN(C)c1ccc(Cn2c(=O)n(Cc3ccc(C(=O)NCC4COC4)cc3)c(=O)c3ccccc32)cc1	.	-1	3	0	.	.	.	.
CCOC(=O)[C@@]12CCCC3=C1N(CCC3)C(=O)[C@H]2CC(=O)NCCc1ccccc1OC	.	-4	6	1	.	.	.	.

Assay outcomes deposited in PubChem BioAssay by several laboratories.
